Test results published in ChEMBL document CHEMBL4330168, “Monomeric and Dimeric Cytotoxic Guaianolide-Type Sesquiterpenoids from the Aerial Parts of Chrysanthemum indicum” (J Nat Prod, 2019).
pIC50: −log10 of the molar value.

Key:
Format in all cases: functional, cell-based
SUNE1 = assay: Cytotoxicity against human SUNE1 cells after 48 hrs by MTT assay; settings: SUNE1, 48 h
Procedure, shortened: (§1)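 Growth inhibition in nasopharyngeal carcinoma lines (CNE1, CNE2, HONE-1, SUNE-1) and HT-29 colon cells. IC50 values are the mean ± SD of three experiments, with cisplatin as positive control.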

HT-29 = assay: Cytotoxicity against human HT-29 cells after 48 hrs by MTT assay; settings: HT-29, 48 h; procedure, shortened: as §1
CNE = assay: Cytotoxicity against human CNE1 cells after 48 hrs by MTT assay; procedure, shortened: as §1
HONE1 cell line = assay: Cytotoxicity against human HONE1 cells after 48 hrs by MTT assay; settings: HONE1, 48 h; procedure, shortened: as §1
CNE-2 = assay: Cytotoxicity against human CNE2 cells after 48 hrs by MTT assay; settings: CNE-2, 48 h; procedure, shortened: as §1

| Compound | pIC50 (SUNE1) | pIC50 (HT-29) | pIC50 (CNE) | pIC50 (HONE1 cell line) | pIC50 (CNE-2) |
| --- | --- | --- | --- | --- | --- |
| C=C1C(=O)O[C@@H]2[C@@H]3[C@@]4(C=C[C@@]3(C)[C@]3(C4)C(=O)O[C@@H]4[C@H]5C(C)=CC[C@H]5[C@](C)(O)C[C@H](OC(=O)/C(C)=C/C)[C@H]43)[C@](C)(O)CC[C@@H]12 | < 5.00 | < 5.00 | < 5.00 | < 5.00 | < 5.00 |
| C/C=C(\C)C(=O)O[C@H]1C[C@@](C)(O)[C@@H]2CC=C(C)[C@@H]2[C@H]2OC(=O)[C@H](C)[C@@H]21 | < 5.00 | < 5.00 | < 5.00 | < 5.00 | < 5.00 |
| C=C1C(=O)O[C@@H]2[C@@H]3[C@@]4(C=C[C@@]3(C)[C@]3(C4)C(=O)O[C@@H]4[C@H]5C(C)=CC(=O)C5=C(C)CC[C@H]43)[C@](C)(O)CC[C@@H]12 | < 5.00 | < 5.00 | < 5.00 | < 5.00 | < 5.00 |
| C=C1C(=O)O[C@@H]2[C@H]3C(C)=CC[C@H]3[C@](C)(O)C[C@H](OC(=O)/C(C)=C\C)[C@@H]12 | 5.25 | < 5.00 | 5.14 | 5.12 | 5.13 |
| C/C=C(\C)C(=O)O[C@H]1CC(C)=C2C[C@H](O)[C@](C)(O)[C@@H]2[C@H]2OC(=O)[C@@H](C)[C@@H]21 | < 5.00 | < 5.00 | < 5.00 | < 5.00 | < 5.00 |
| C=C1C(=O)O[C@@H]2[C@@H]3[C@@]4(C=C[C@@]3(C)[C@]3(C4)C(=O)O[C@@H]4[C@H]5C(C)=CC[C@H]5[C@](C)(O)C[C@H](OC(C)=O)[C@H]43)[C@](C)(O)CC[C@@H]12 | < 5.00 | < 5.00 | < 5.00 | < 5.00 | < 5.00 |
| C=C1C(=O)O[C@@H]2[C@@H]3[C@@]4(C=C[C@@]3(C)[C@]3(C4)C(=O)O[C@@H]4[C@H]5C(C)=CC[C@H]5[C@](C)(O)C[C@H](O)[C@H]43)[C@](C)(O)CC[C@@H]12 | < 5.00 | < 5.00 | < 5.00 | < 5.00 | < 5.00 |
| CC1=CC[C@@H]2[C@H]1[C@H]1OC(=O)[C@@H](C)[C@@H]1[C@H](O)C[C@@]2(C)O | < 5.00 | < 5.00 | < 5.00 | < 5.00 | < 5.00 |
